# Test results published in ChEMBL document CHEMBL1135784, “Novel antibiotics for the treatment of gram-positive bacterial infections” (J Med Chem, 2002).
# Legend:
# Assay type in all cases: functional
# [1] = system: Staphylococcus aureus; assay: Evaluated for its antibacterial activity against Staphylococcus aureus 133
# Outline: (§1)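 Broth microdilution in AOAC broth with 4% dextrose. Compounds tested over 0.125-64 µg/mL. Wells inoculated with a 1:500 dilution of an overnight culture. Plates incubated at 37 °C under 8-10% CO₂ and read after about 20 h. MIC taken as the first concentration with no visible growth.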
# [2] = system: Streptococcus pneumoniae; assay: Evaluated for its antibacterial activity against Streptococcus pneumoniae G9a
# Outline: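 For S. pneumoniae, microdilution used BHI broth diluted 1:10 with 10% bovine serum, and compounds at 0.125-64 µg/mL. Wells received a 1:50 dilution of an overnight culture. Plates were kept at 37 °C in 8-10% CO₂ and read after about 20 h. MIC was the lowest concentration without visible growth.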
# [3] = system: Enterococcus faecium; assay: Evaluated for its antibacterial activity against Enterococcus faecium L4001
# Outline: (§2)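 Broth microdilution in AOAC broth with 4% dextrose, with compounds at 0.125-64 µg/mL. Inoculum was a 1:50 dilution of an overnight culture. Incubation at 37 °C with 8-10% CO₂ for about 20 h. MIC read as the first concentration showing no visible growth.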
# [4] = system: Staphylococcus epidermidis; assay: Evaluated for its antibacteria activity against Staphylococcus epidermidis 18570; outline: as §1
# [5] = system: Enterococcus faecalis; assay: Evaluated for its antibacterial activity against Enterococcus faecalis 18513; outline: as §2
# [6] = system: Streptococcus pyogenes; assay: Evaluated for its antibacterial activity against Str. Pyogenes wacker; outline: as §2
# [7] = system: Escherichia coli; assay: Evaluated for its inhibitory activity against prokaryotic translation by using Escherichia coli transcription-translation assay
# Outline: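 Coupled E. coli transcription-translation system with a luciferase reporter; inhibition of bacterial translation measured by luminescence read-out.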
# [8] = system: Staphylococcus aureus; assay: Evaluated for its antibacteria activity against Staphylococcus aureus; outline: as §1
MIC [1] [µg/mL],MIC [2] [µg/mL],MIC [3] [µg/mL],MIC [4] [µg/mL],MIC [5] [µg/mL],MIC [6] [µg/mL],IC50 [7] [µM],MIC [8] [µg/mL],Compound
0.25,16,2,0.25,> 16,8,,,CN(C(=O)C[C@@H](N)CCCN=C(N)N)C1CN=C(NC(N)=O)NC1=O (stereo not given in full)
12.5,,,,,,12.5,,CC(C)/N=C(/N)NCCC[C@H](N)CC(=O)N(C)C1CN=C(NC(N)=O)NC1=O (stereo not given in full)
6.3,,,,,,12.5,,CC/N=C(/N)NCCC[C@H](N)CC(=O)N(C)C1CN=C(NC(N)=O)NC1=O (stereo not given in full)
3.2,,,,,,,,CC(C)C(=N)NCCC[C@H](N)CC(=O)N(C)C1CN=C(NC(N)=O)NC1=O (stereo not given in full)
0.025,4,2,0.12,64,0.5,0.06,,CN(CCC[C@H](N)CC(=O)N(C)C1CN=C(NC(N)=O)NC1=O)C(=N)N (stereo not given in full)
0.2,16,16,0.2,> 64,1,0.1,0.2,C/C(N)=N/CCC[C@H](N)CC(=O)N(C)C1CN=C(NC(N)=O)NC1=O (stereo not given in full)
0.8,16,16,0.13,64,4,0.5,,C/N=C(/N)NCCC[C@H](N)CC(=O)N(C)C1CN=C(NC(N)=O)NC1=O (stereo not given in full)
0.4,32,8,0.5,> 64,8,0.4,,C/N=C(/N)N(C)CCC[C@H](N)CC(=O)N(C)C1CN=C(NC(N)=O)NC1=O.Cl.Cl (stereo not given in full)
